This excerpt belongs to a sample that is enriched for hits.
AP complement: orthogonal test for alternative complement pathway inhibitors | Human serum alternative complement pathway, LPS-coated ELISA, C3 deposition; tested in compound mixtures | inhibition, % at 5 µM | actives 0.08% (n = 62,000) | AID 1235;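 active = inhibition above 30% in each of the two pooled mixtures holding the compound, so the lower value exceeds 30%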
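Assay system: human serum alternative complement pathway, C3 deposition on LPS-coated wells; Dosing: 5 µM per compound in ten-compound mixtures; Detection: Anti-C3 ELISA, OD 450 nm; Buffer or medium: Mg2+-EGTA GVB++ buffer containing human serum at 1:15 dilution; Timing: 1 h at 37 °C; Replication: two different pools per compound.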
HEK293 NFkB inh: inhibitors of the PMA/ionomycin-induced NF-kB reporter in HEK293 cells; inhibition, % at 3 µM; actives 0.21% (n = 62,000); HEK-293 NF-kB luciferase reporter, luminescence;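 active = inhibition above the mean of all tested compounds plus 3 SD, cut at about 40% in these data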
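System: NF-kB luciferase reporter HEK-293 cells | Replication: Single test | Control set: DMSO vs reference inhibitor | Evaluation: % inhibition | Schedule: 1 h pretreatment, 16 h stimulation, 37 °C | Probe or stimulus: PMA with ionomycin | Compound dosing: One dose, 3 µM | Detection: Luciferase luminescence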
D1 mod: allosteric modulators of human D1 dopamine receptor; B-score at 10 µM; P21728; actives 5.9% (n = 58,000); AID 641; HEK293 D1, CRE-luciferase, dopamine EC30 potentiation; actives deviate in either direction;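 active = luminescence count or its row- and column-corrected plate score outside the 99.7% band of the plate's sample wells, on either side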
Target sequence (P21728 whole entry, looked up): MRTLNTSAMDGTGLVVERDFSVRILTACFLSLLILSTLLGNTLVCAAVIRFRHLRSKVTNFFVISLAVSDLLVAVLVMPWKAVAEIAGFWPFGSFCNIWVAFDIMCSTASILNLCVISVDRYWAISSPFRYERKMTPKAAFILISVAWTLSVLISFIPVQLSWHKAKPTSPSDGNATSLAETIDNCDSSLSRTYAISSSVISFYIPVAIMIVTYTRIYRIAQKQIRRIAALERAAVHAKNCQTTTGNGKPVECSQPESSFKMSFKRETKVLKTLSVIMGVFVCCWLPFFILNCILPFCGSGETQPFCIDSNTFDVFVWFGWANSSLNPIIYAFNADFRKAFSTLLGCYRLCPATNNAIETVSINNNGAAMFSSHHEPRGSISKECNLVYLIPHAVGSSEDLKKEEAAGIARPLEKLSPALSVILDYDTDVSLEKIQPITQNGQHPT
DAT uptake mod: modulates human dopamine transporter uptake under cocaine; Q01959; LLC-PK1 hDAT cells, [14C]-dopamine uptake with cocaine IC80; actives deviate in either direction; B-score at 10 µM; actives 1.3% (n = 110,000);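 active = Z score or B-score, a plate-position-corrected score, falls beyond the plate's 99.7% confidence bounds, in either direction; inactive = both scores lie inside the 99.7% bounds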
E coli RNAP: inhibitors of Escherichia coli RNA polymerase. actives 0.2% (n = 62,000). E. coli RNA polymerase, fluorescence transcription assay. inhibition, %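 (tested at 10 µM)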. P0A8V2. AID 559; in the data active = inhibition above about 20%
Of the large screens only hits and unclear results are named; the others gave an inactive call.

COc1cc2cc(C(c3nnnn3C3CCCC3)N3CCCCC3)c(=O)[nH]c2cc1OC (stereo unspecified)	AP complement 31
COc1ccc(C2(CNC(=O)/C=C\c3ccco3)CCCC2)cc1OC	none (no result: AP complement, HEK293 NFkB inh, D1 mod, E coli RNAP)
C=CCn1c(/N=C/c2ccc(N(C)C)cc2)nc2ccccc21	none
CN(C)c1ccc(/C=N/n2ncc3ccccc32)cc1	D1 mod -3.4
NC(=O)C(c1ccc(Cl)cc1)c1ccc(Sc2ccc(Cl)cc2)nn1 (stereo unspecified)	none (no result: AP complement, HEK293 NFkB inh, D1 mod, E coli RNAP)
Cc1ccc(-n2c(=O)[nH]cc(C(=O)Nc3ccc4c(c3)OCCO4)c2=O)cc1	D1 mod -5.04
CC(C)CCn1c(SCCc2ccccc2)nc2c1c(=O)[nH]c(=O)n2C	none
c1ccc(CNn2nnnc2-c2ccccc2)cc1	none
CCCS(=O)(=O)c1c(S(=O)(=O)CCC)c2c3ccccc3ccn2c1C(=O)OC	none (no result: AP complement, HEK293 NFkB inh, D1 mod, E coli RNAP)
CCCCC(=O)Nc1nc(C)c(-c2csc(Nc3ccccc3OC)n2)s1	DAT uptake mod 2.8 (no result: AP complement, HEK293 NFkB inh, D1 mod, E coli RNAP)
C=CCn1c2ccccc2c2nnc(SCC(=O)Nc3c(C)n(C)n(-c4ccccc4)c3=O)nc21	DAT uptake mod 2.97 (no result: AP complement, HEK293 NFkB inh, D1 mod, E coli RNAP)
CCCCCC(=O)NC(NC(=S)Nc1ccc(S(N)(=O)=O)cc1)C(Cl)(Cl)Cl (stereo unspecified)	DAT uptake mod -3.6 (no result: AP complement, HEK293 NFkB inh, D1 mod, E coli RNAP)
CCCCCCC(=O)Nc1nc(C)c(-c2csc(Nc3cc(OC)ccc3OC)n2)s1	DAT uptake mod 2.4 (no result: AP complement, HEK293 NFkB inh, D1 mod, E coli RNAP)
C=C(C)Cn1c(NCCC)nc2c1c(=O)n(C)c(=O)n2C	none (no result: DAT uptake mod)
O=C(Oc1nsnc1N1CCOCC1)N1CCOCC1	E coli RNAP 31
CCn1c(SCC(=O)Nc2cc(C)on2)nc2sc(C)c(C)c2c1=O	D1 mod 6.9 (no result: DAT uptake mod)
O=C(O)CCNC(=O)c1ccc(N=Nc2ccc(O)c(C(=O)O)c2)cc1	none (no result: AP complement, HEK293 NFkB inh, D1 mod, E coli RNAP)
CCCCCOC(=O)c1ccc(NC(=O)c2ccco2)cc1	none (no result: D1 mod, DAT uptake mod)
c1ccc(-c2nc(NCC3CCCO3)c3ccccc3n2)nc1 (stereo unspecified)	none (no result: AP complement, HEK293 NFkB inh, D1 mod, E coli RNAP)
COc1ccccc1-c1nc(SCC(=O)O)n[nH]1	none
Cc1cc(C2=CC(C)(c3cc(C)oc3C)Nc3nc(C(F)(F)F)nn32)c(C)o1 (stereo unspecified)	none
CCOC(=O)C1CCN(C(=O)COC(=O)COc2ccccc2OC)CC1	DAT uptake mod -8.5
CCCc1nc2oc3c(NCCN(C)C)ncnc3c2c2c1CCCC2	D1 mod 3.23
O=C(CSc1nnc(Cc2cccs2)n1C1CCCCC1)N1CCCc2ccccc21	DAT uptake mod 2.2
O=C1C(Cl)=C(NCC2CCCO2)C(=O)N1c1ccccc1 (stereo unspecified)	none
O=C1c2cccnc2C(=O)N1Cc1ccc2c(c1)OCO2	none
Cc1c(C(=O)OCc2ccccc2)nnn1-c1nonc1N	none
CCCCCn1c(=NC(=O)c2ccco2)c(C(=O)OCC)cc2c(=O)n3ccccc3nc21	none (no result: DAT uptake mod)
Cc1cc(C)n2nc(C(=O)OCC(=O)Nc3ccc4c(c3)OCO4)nc2n1	D1 mod -4.9
Cc1ccc2cc(CN(C)C(=O)C3CCCO3)c(=O)[nH]c2c1 (stereo unspecified)	none (no result: D1 mod)
Cc1nc(-c2cccc(NS(=O)(=O)c3cccc4ccccc34)c2)cs1	DAT uptake mod 3.5 (no result: AP complement, HEK293 NFkB inh, D1 mod, E coli RNAP)
Cc1onc(-c2c(F)cccc2Cl)c1C(=O)N1CCc2ccccc2C1	D1 mod -3.5
O=C(Nc1cccc(-c2csc(-c3ccccc3)n2)c1)c1cccs1	none (no result: AP complement, HEK293 NFkB inh, D1 mod, E coli RNAP)
O=C1C2C3CC(C(Br)C3Br)C2C(=O)N1c1ccccn1 (stereo unspecified)	DAT uptake mod -7.92 (no result: AP complement, HEK293 NFkB inh, D1 mod, E coli RNAP)
Cc1ccc(C(=O)CCC(=O)Nc2cccnc2)cc1C	DAT uptake mod -8.5
Cc1cc(C)c(S(=O)(=O)NCC23C=CC(O2)C2C(=O)N(c4ccccc4)C(=O)C23)c(C)c1 (stereo unspecified)	none (no result: AP complement, HEK293 NFkB inh, D1 mod, E coli RNAP)
CCOC(=O)c1ccc(N2C(=O)CC(N3CCN(C(=O)c4ccco4)CC3)C2=O)cc1 (stereo unspecified)	DAT uptake mod 2.56
CCCCCc1nnc(NC(=O)C(=O)OCC)s1	none (no result: AP complement, HEK293 NFkB inh, D1 mod, E coli RNAP)
CCn1c(=N)n(CCO)c2ccccc21	D1 mod -4.09
O=C(/C=C\Nc1ccc2c(c1)OCO2)c1ccccn1	HEK293 NFkB inh 48, D1 mod -8
